Assay results reported in article PMC9080015 (RSC Advances, 2018).
Where two headings read alike, the source gives them in different places.

Tests used:
Format in all cases: biochemical
[1] = biological target: T1, recombinant human CYP1B1 (Homo sapiens, UniProt Q16678); test: EROD assay, recombinant human CYP1B1 inhibition; settings: for IC50 ratio 1A1/1B1: selectivity for CYP1B1 over CYP1A1; for IC50 ratio 1A2/1B1: selectivity for CYP1B1 over CYP1A2
T1 sequence (Q16678 1-543): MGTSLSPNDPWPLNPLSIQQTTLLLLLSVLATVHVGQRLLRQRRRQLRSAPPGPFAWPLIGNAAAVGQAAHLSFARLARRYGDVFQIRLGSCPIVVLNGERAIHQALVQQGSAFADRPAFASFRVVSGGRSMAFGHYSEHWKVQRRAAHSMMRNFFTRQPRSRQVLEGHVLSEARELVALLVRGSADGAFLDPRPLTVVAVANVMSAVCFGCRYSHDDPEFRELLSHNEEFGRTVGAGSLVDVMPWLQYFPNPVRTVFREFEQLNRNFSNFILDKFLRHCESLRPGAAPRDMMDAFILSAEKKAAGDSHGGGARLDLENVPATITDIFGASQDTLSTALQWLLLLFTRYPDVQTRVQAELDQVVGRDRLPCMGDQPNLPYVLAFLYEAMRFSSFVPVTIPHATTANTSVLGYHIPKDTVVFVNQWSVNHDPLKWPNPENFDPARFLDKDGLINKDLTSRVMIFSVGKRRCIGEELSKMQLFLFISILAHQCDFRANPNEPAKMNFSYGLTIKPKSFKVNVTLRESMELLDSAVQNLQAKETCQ

[2] = biological target: T2, CYP1A1 (Homo sapiens, UniProt P04798); test: EROD assay, recombinant human CYP1A1 inhibition
T2 sequence (P04798 1-512): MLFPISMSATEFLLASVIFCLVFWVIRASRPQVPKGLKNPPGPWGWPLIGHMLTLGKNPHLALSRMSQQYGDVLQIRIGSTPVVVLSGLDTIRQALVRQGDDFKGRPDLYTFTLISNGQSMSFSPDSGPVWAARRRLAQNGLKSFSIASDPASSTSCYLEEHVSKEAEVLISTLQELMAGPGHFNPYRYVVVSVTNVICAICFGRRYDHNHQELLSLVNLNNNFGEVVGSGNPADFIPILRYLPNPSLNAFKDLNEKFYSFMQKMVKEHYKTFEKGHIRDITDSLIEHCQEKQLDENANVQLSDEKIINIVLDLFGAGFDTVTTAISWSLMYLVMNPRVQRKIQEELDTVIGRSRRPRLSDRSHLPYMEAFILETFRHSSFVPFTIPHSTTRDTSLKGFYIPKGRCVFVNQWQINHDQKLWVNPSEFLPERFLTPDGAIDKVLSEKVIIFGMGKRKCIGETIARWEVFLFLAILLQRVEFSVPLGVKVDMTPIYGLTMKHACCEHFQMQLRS
Outline: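 Supersomes with P450 reductase. Test compound is taken from 10 mM DMSO stock into Tris–HCl pH 7.4 (final DMSO <1% v/v), at several concentrations. Methanol stop. Resorufin fluorescence read at ex 544/em 590 nm. IC50 from nonlinear regression, log(inhibitor) vs normalized response, variable slope.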

[3] = biological target: T3, CYP1A2 (Homo sapiens, UniProt P05177); test: EROD assay, recombinant human CYP1A2 inhibition
T3 sequence (P05177 2-516 limits assumed): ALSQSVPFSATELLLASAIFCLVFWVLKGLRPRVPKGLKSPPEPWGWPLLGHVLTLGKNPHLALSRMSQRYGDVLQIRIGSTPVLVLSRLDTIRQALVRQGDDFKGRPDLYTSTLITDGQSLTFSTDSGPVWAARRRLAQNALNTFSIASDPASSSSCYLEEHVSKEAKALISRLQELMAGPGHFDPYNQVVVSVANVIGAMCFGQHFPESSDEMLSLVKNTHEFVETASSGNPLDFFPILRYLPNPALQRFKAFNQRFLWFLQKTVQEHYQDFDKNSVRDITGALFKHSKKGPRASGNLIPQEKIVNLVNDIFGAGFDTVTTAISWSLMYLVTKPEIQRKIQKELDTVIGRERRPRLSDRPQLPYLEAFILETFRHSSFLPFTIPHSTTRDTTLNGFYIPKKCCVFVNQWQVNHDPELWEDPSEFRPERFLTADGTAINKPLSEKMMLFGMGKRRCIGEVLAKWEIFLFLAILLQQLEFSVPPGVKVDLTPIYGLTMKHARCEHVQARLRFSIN

[4] = read-out: IC50 values (nM) 1B1, EROD assay, 20 fmol CYP1B1, 150 nM 7-ER, 37 °C, 35 min

Compound	IC50 [1]	IC50 ratio 1A1/1B1 [1]	IC50 ratio 1A2/1B1 [1]	IC50 [2]	IC50 [3]	IC50 values (nM) 1B1 ([1]; EROD assay, 20 fmol CYP1B1, 150 nM 7-ER, 37 °C, 35 min)	IC50 [1, 4]	IC50 at 15 min ([2]; human, recombinant human CYP1A1 with P450 reductase (Supersomes), pH 7.4, probe 7-ethoxyresorufin (7-ER), 150 nM)	IC50 at 50 min ([3]; human, recombinant human CYP1A2 with P450 reductase (Supersomes), pH 7.4, probe 7-ethoxyresorufin (7-ER), 150 nM)	IC50 ([2]; read-out: IC50 values (nM) 1A1, EROD assay, 10 fmol CYP1A1, 150 nM 7-ER, 37 °C, 15 min)	IC50 ([3]; read-out: IC50 values (nM) 1A2, EROD assay, 60 fmol CYP1A2, 150 nM 7-ER, 37 °C, 50 min)
O=c1c(O)c(-c2ccccc2F)[nH]c2c1ccc1ccccc12 [Compound 3b, 2-(2-Fluorophenyl)-3-hydroxybenzo[h]quinolin-4(1H)-one]	85.9 nM	20.8	>58.2	1780 nM	> 5000 nM						
COc1cc(C2CC(=O)c3ccc4ccccc4c3N2)cc(OC)c1OC (stereo not drawn) [Compound 1b, 2-(3,4,5-Trimethoxyphenyl)-2,3-dihydrobenzo[h]quinolin-4(1H)-one]	20.2 nM	2.2	>247.5	44.6 nM	> 5000 nM						
O=c1c(O)c(-c2ccc(O)cc2)[nH]c2c1ccc1ccccc12 [Compound 3c, 3-Hydroxy-2-(4-hydroxyphenyl)benzo[h]quinolin-4(1H)-one]	142 nM	3.7	>35.3	525 nM	> 5000 nM						
COc1cc([C@@H]2Nc3c(ccc4ccccc34)C(=O)[C@@H]2O)cc(OC)c1OC [Compound 2b, (2S,3R) 3-Hydroxy-2-(3,4,5-trimethoxyphenyl)-2,3-dihydrobenzo[h]quinolin-4(1H)-one]	303 nM	3.8	>16.5	1160 nM	> 5000 nM						
O=c1cc(-c2ccccc2)[nH]c2c1ccc1ccccc12 [Compound 3e, 2-Phenylbenzo[h]quinolin-4(1H)-one]	17.3 nM	6.0	27.9	103 nM	483 nM						
O=c1c(O)c(-c2ccc(F)cc2)[nH]c2c1ccc1ccccc12 [Compound 3d, 2-(4-Fluorophenyl)-3-hydroxybenzo[h]quinolin-4(1H)-one]	93.3 nM	3.6	>53.6	334 nM	> 5000 nM						
O=c1c(O)c(-c2ccccc2)[nH]c2c1ccc1ccccc12 [Compound 3a, 3-Hydroxy-2-phenylbenzo[h]quinolin-4(1H)-one]	86.7 nM	10.4	>57.7	898 nM	> 5000 nM						
O=C1CC(c2ccccc2F)Nc2c1ccc1ccccc21 (stereo not drawn) [Compound 1c, 2-(2-Fluorophenyl)-2,3-dihydrobenzo[h]quinolin-4(1H)-one]	139 nM	4.1	7.9	578 nM	1100 nM						
O=C1CC(c2cccc(F)c2)Nc2c1ccc1ccccc21 (stereo not drawn) [Compound 1d, 2-(3-Fluorophenyl)-2,3-dihydrobenzo[h]quinolin-4(1H)-one]	98.6 nM	5.0	10.6	493 nM	1050 nM						
O=C1c2ccc3ccccc3c2N[C@@H](c2ccccc2)[C@H]1O [Compound 2a, (2S,3R) 3-Hydroxy-2-phenyl-2,3-dihydrobenzo[h]quinolin-4(1H)-one]	260 nM	2.3	5.4	588 nM	1410 nM						
O=C1CC(c2ccccc2)Nc2c1ccc1ccccc21 (stereo not drawn) [Compound 1a, 2-Phenyl-2,3-dihydrobenzo[h]quinolin-4(1H)-one]	131 nM	3.1	7.3	405 nM	953 nM						

The next lines start with the values.

IC50 [1]	IC50 ratio 1A1/1B1 [1]	IC50 ratio 1A2/1B1 [1]	IC50 [2]	IC50 [3]	IC50 values (nM) 1B1 ([1]; EROD assay, 20 fmol CYP1B1, 150 nM 7-ER, 37 °C, 35 min)	IC50 [1, 4]	IC50 at 15 min ([2]; human, recombinant human CYP1A1 with P450 reductase (Supersomes), pH 7.4, probe 7-ethoxyresorufin (7-ER), 150 nM)	IC50 at 50 min ([3]; human, recombinant human CYP1A2 with P450 reductase (Supersomes), pH 7.4, probe 7-ethoxyresorufin (7-ER), 150 nM)	IC50 ([2]; read-out: IC50 values (nM) 1A1, EROD assay, 10 fmol CYP1A1, 150 nM 7-ER, 37 °C, 15 min)	IC50 ([3]; read-out: IC50 values (nM) 1A2, EROD assay, 60 fmol CYP1A2, 150 nM 7-ER, 37 °C, 50 min)	Compound
	15.8	>1219.5		> 5000 nM							COc1ccc(-c2cc(=O)c3cc(OC)c4cccc(OC)c4c3[nH]2)cc1 [Compound 5h, 6,10-Dimethoxy-2-(4-methoxyphenyl)benzo[h]quinolin-4(1H)-one]
					no longer a CYP1 inhibitor	> 5000 nM	> 5000 nM	> 5000 nM			COc1cc(-c2ccccc2)nc2c1ccc1ccccc12 [Compound 4b, 4-Methoxy-2-phenylbenzo[h]quinoline]
7.8 nM	5.0	42.4	39.3 nM	331 nM							COc1cc2c(=O)cc(-c3cccc(F)c3)[nH]c2c2c(OC)cccc12 [Compound 5c, 2-(3-Fluorophenyl)-6,10-dimethoxybenzo[h]quinolin-4(1H)-one]
27.9 nM	0.9	6.2	26.4 nM	174 nM							COc1cc2c(=O)cc(-c3ccccc3F)[nH]c2c2c(OC)cccc12 [Compound 5b, 2-(2-Fluorophenyl)-6,10-dimethoxybenzo[h]quinolin-4(1H)-one]
	2.4	19.3				7.6 nM			18.5 nM	147 nM	2-Phenylbenzo[h]quinolin-4-ol [Compound 4a]
	2.7	540.3		2110 nM							COc1cc2c(=O)cc(-c3ccc(F)cc3)[nH]c2c2c(OC)cccc12 [Compound 5g, 2-(4-Fluorophenyl)-6,10-dimethoxybenzo[h]quinolin-4(1H)-one]
27.6 nM	1.1	3.1	29.4 nM	84.5 nM							COc1cc2c(=O)cc(-c3cccc(Cl)c3)[nH]c2c2c(OC)cccc12 [Compound 5d, 2-(3-Chlorophenyl)-6,10-dimethoxybenzo[h]quinolin-4(1H)-one]
34.4 nM	8.7	38.9	300 nM	1340 nM							COc1cc2c(=O)cc(-c3ccc(C(F)(F)F)cc3)[nH]c2c2c(OC)cccc12 [Compound 5i, 6,10-Dimethoxy-2-(4-(trifluoromethyl)phenyl)benzo[h]quinolin-4(1H)-one]
164 nM	4.9	>30.5	809 nM	> 5000 nM							COc1cc(-c2cc(=O)c3cc(OC)c4cccc(OC)c4c3[nH]2)cc(OC)c1OC [Compound 5j, 6,10-Dimethoxy-2-(3,4,5-trimethoxyphenyl)benzo[h]quinolin-4(1H)-one]
7.1 nM	5.0	26.8	35.8 nM	190 nM							COc1cccc(-c2cc(=O)c3cc(OC)c4cccc(OC)c4c3[nH]2)c1 [Compound 5f, 6,10-Dimethoxy-2-(3-methoxyphenyl)benzo[h]quinolin-4(1H)-one]
16.6 nM	0.8	8.9	12.6 nM	148 nM							COc1cc2c(=O)cc(-c3ccccc3)[nH]c2c2c(OC)cccc12 [Compound 5a, 6,10-Dimethoxy-2-phenylbenzo[h]quinolin-4(1H)-one]
